# PubChem BioAssay AID492951 (Molecular Libraries Program, Specialized Chemistry Center, …, 2010)
# Unmarked numbers belong to inactive results. Activity calls are given as the source filed them.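 Rule for the calls: active = inhibition above 10%; inactive = the rest.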
# Target: Hexokinase-4 (Homo sapiens) (UniProt P35557)
# Assay: human glucokinase inhibition, counter-screen for TbHK1 inhibitor project, biochemical, recombinant hGlck (AID 492951)
# Details: G6PDH-coupled NADH absorbance 340 nm, at 10 µM; hits give high values
# Method in brief: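 Test system: purified recombinant human glucokinase (HK4) with G6PDH coupling enzyme / Reagent: 20 mM glucose as reaction starter, plus 1 mM ATP / Timing: 10 min room-temperature compound-enzyme preincubation before glucose addition / Measured by: A340 of NADH / Repeats: three replicates per compound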
# Hexokinase-4 (Homo sapiens), sequence (P35557 whole entry, looked up): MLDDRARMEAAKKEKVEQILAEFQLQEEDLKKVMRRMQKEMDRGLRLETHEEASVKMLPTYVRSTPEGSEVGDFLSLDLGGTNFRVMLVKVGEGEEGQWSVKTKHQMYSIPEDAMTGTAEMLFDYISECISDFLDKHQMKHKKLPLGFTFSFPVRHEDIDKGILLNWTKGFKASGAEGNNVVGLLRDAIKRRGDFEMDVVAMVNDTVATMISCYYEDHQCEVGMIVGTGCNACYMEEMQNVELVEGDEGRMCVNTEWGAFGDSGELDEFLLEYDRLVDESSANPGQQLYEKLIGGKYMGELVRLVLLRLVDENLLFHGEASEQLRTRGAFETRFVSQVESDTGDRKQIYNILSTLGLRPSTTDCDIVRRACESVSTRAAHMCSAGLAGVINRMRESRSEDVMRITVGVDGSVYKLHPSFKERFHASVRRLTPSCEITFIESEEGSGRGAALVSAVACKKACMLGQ
Structure (SMILES),inhibition,outcome
O=C(Nc1cc(Cl)ccc1C(=O)O)c1ccc(-c2cccs2)cc1,30.3% (active),–
COc1ccc(-c2nc3c(Cl)c(Cl)ccc3c(=O)o2)cc1,9.2%,–
O=C(Nc1cc(Cl)ccc1C(=O)O)c1ccc(-c2ccccc2)cc1,27.6% (active),–
O=C(O)c1ccc(Cl)cc1NC(=O)C1CCOCC1,–,inactive
COc1ccc(-c2cc3ccccc3[nH]2)cc1,30.3% (active),–
COc1ccc(C(=O)Nc2cc(Br)ccc2C(=O)O)cc1,–,inactive
O=C(Cn1sc2ccccc2c1=O)NC1CCCCC1,8.01%,–
COc1ccc(C(=O)NC(CC(=O)O)c2ccccc2)cc1 (stereo not drawn),4%,–
COc1ccc(C(=O)Nc2ccccc2-c2nn[nH]n2)cc1,–,inactive
CCc1ccc(C(=O)Nc2cc(Br)ccc2C(=O)O)cc1,–,inactive
COc1ccc(C(=O)Nc2cc(Cl)ccc2C(=O)O)cc1OC,20.1% (active),–
Cc1ccc(NC(=O)Cn2sc3ccccc3c2=O)cc1,2.1%,–
COc1ccccc1C(=O)Nc1cc(Cl)ccc1C(=O)O,–,inactive
O=C(Nc1cc(Cl)ccc1C(=O)O)c1ccc2c(c1)OCO2,–,inactive
CC(C)(C)c1ccc(C(=O)Nc2c(C(=O)O)ccc(Cl)c2Cl)cc1,–,inactive
O=c1c2ccccc2sn1-c1ccc(Cl)cc1Cl,65.6% (active),–
O=C1c2cccc(Br)c2SCN1c1ccccc1,5.5%,–
O=c1c2cc(F)ccc2sn1-c1ccccc1,50.1% (active),–
COc1ccc(NC(=O)c2ccccc2C(=O)O)cc1,0.9%,–

Structure (SMILES),inhibition,outcome
O=C(Cn1sc2ccccc2c1=O)Nc1ccc(Br)cc1,33.8% (active),–
COc1ccc(C(=O)Nc2cc(C(=O)O)ccc2Cl)cc1,–,inactive
COc1ccc(C(=O)Nc2cc(Cl)ccc2C(=O)O)cn1,–,inactive
COc1ccc(C(=O)NC(CC(=O)O)c2cccc(Cl)c2)cc1 (stereo not drawn),–,inactive
CCOc1ccc(C(=O)Nc2cc(Cl)ccc2C(=O)O)cc1,9.4%,–
CC(=O)Nc1ccc2c(=O)n(-c3ccccc3)sc2c1,–,inactive
O=C(Cn1sc2ccccc2c1=O)Nc1ccccc1Cl,–,inactive
O=C(Nc1cc(Cl)ccc1C(=O)O)c1ccc(C2CCCC2)cc1,21.1% (active),–
O=c1c2cccnc2sn1-c1ccccc1,91.5% (active),–
CC(C)c1ccc(C(=O)Nc2cc(Cl)ccc2C(=O)O)cc1,–,inactive
O=C(O)c1ccc(Cl)cc1NC(=O)N1CCOCC1,–,inactive
CC(C)(C)c1ccc(C(=O)Nc2cc(Br)ccc2C(=O)O)cc1,26.2% (active),–
COc1ccc(NC(=O)c2ccc(Cl)cc2C(=O)O)cc1,–,inactive
COc1ccc(C(=O)NC(CC(=O)O)c2ccc(Cl)cc2)cc1 (stereo not drawn),–,inactive
O=c1c2c(Br)cccc2sn1-c1ccccc1,12.5% (active),–
COc1ccc(C(=O)Nc2cc(Cl)c(C)cc2C(=O)O)cc1,17.6% (active),–
O=C(Cn1sc2ccccc2c1=O)NCc1ccccc1,–,inactive
COc1ccc(Nc2cc(Cl)ccc2C(=O)O)cc1,–,inactive
COc1ccc(C(=O)N(C)c2cc(Cl)ccc2C(=O)O)cc1,6.7%,–
